For data set [1], the target named is T1, Amine oxidase [flavin-containing] B (Homo sapiens, UniProt P27338).
T1 sequence (P27338 whole entry): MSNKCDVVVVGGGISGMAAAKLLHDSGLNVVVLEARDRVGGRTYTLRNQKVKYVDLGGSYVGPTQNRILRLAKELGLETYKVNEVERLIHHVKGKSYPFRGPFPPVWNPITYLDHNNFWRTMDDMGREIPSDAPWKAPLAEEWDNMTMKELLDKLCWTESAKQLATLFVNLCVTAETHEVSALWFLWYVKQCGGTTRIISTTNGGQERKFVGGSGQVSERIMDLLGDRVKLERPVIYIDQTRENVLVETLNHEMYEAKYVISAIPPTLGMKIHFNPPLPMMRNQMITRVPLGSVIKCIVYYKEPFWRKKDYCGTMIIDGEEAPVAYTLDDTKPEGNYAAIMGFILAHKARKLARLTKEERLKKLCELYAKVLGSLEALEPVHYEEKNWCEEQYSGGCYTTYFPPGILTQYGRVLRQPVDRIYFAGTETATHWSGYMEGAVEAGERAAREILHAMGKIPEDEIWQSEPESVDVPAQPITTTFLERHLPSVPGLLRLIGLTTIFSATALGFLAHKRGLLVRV
Description: Inhibition of human recombinant MAOB expressed in insect cells using benzylamine hydrochloride as substrate after 30 mins. The method, boiled down: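 Human recombinant MAO-B (0.01 mg/mL) in 0.1 M isotonic phosphate buffer pH 7.4, inhibitor 0–7000 µM, benzylamine 1000 µM final, 30 min at 37 °C. Stopped with perchloric acid; benzaldehyde measured by reverse-phase HPLC with UV 254 nm. IC50 from sigmoidal log dose–response fit; triplicate, mean ± SD.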

For data set [2], the species on record is Homo sapiens. Description: Selectivity index, ratio of IC50 for human recombinant MAOB to IC50 for human recombinant MAOA. The method, boiled down: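 MAO-A (0.005 mg/mL; 150 μM kynuramine, 60 min, 37 °C, […]) and MAO-B (0.01 mg/mL; 1000 μM benzylamine, 30 min, 37 °C, perchloric acid stop, benzaldehyde by HPLC-UV at 254 nm) in isotonic 0.1 M phosphate pH 7.4. Inhibitor 0–7000 μM. IC50s from sigmoidal log curves in triplicate. SI = MAO-B IC50 / MAO-A IC50.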

For data set [3], the target named is T2, Amine oxidase [flavin-containing] A (Homo sapiens, UniProt P21397).
T2 sequence (P21397 whole entry): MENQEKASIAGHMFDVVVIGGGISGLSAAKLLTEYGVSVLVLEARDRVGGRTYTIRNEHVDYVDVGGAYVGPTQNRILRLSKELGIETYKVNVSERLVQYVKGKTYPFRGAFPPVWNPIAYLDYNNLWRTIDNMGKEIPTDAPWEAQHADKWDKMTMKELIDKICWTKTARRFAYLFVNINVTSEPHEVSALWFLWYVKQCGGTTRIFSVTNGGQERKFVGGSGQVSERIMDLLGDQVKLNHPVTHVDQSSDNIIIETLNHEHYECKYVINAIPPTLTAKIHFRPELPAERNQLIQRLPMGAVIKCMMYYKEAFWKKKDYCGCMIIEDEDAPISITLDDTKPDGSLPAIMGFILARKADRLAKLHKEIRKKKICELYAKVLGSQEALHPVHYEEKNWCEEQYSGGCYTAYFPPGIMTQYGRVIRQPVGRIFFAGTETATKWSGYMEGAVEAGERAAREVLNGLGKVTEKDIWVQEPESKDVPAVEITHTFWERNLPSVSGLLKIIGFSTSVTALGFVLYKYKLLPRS
Nature of the data set: Inhibition of human recombinant MAOA expressed in insect cells assessed as oxidation of kynuramine substrate at 6 mM measured after additional substrate added after 90 mins incubation. The conditions noted are these: 1.5 h. The method, boiled down:
(§1)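 Recombinant human MAO-A incubated with kynuramine, with or without inhibitor. Product formation followed over time. A second equivalent of substrate (150 µM kynuramine) added at 90 min and fresh enzyme added at 120 min.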

The target in data set [4] is T2, Amine oxidase [flavin-containing] A. Description: Mixed noncompetitive inhibition of human recombinant MAO-A assessed as dissociation constant for enzyme-inhibitor complex by Lineweaver-Burk plot analysis. The method, boiled down:
(§2)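 Human recombinant MAO-A (0.005 mg/mL) in 0.1 M sodium phosphate pH 7.4 made isotonic with NaCl, 37 °C, 30 min. Initial oxidation rates at four kynuramine levels (50–150 µM) without or with four inhibitor concentrations (range per compound, 5–1000 µM). Ki from Lineweaver–Burk plots and replots by linear regression; triplicate.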

For data set [5] the target is unchanged. Description: Inhibition of human recombinant MAOA expressed in insect cells assessed as oxidation of kynuramine substrate at 6 mM measured after additional enzyme added after 120 mins incubation. The conditions noted are these: 2 h, 6000 µM. The method, boiled down: as §1
For data set [6] the target is unchanged. Description: Inhibition of human recombinant MAOA expressed in insect cells using kynuramine substrate after 60 mins.
The target is the same in data set [7]. Description: Mixed noncompetitive inhibition of human recombinant MAO-A assessed as dissociation constant for enzyme-inhibitor-substrate complex by Lineweaver-Burk plot analysis. The method, boiled down:
as §2

Data set [8] has the same target. Nature of the data set: Inhibition of human recombinant MAOA expressed in insect cells assessed as oxidation of kynuramine substrate measured after additional substrate added after 90 mins incubation. The conditions noted are these: 1.5 h.
Data set [9] shares this target. Nature of the data set: Inhibition of human recombinant MAOA expressed in insect cells using kynuramine as substrate at 50 uM preincubated up to 40 mins before kynuramine substrate addition measured after 30 mins. To be noted: 0.5 h. The method, boiled down: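 MAO-A preincubated at 37 °C in 0.1 M isotonic phosphate buffer pH 7.4 with inhibitor, or buffer control, for […]. Diluted 50-fold into buffer containing kynuramine, then incubated 30 min. Activity is % of control; mean ± SD, n = 3.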

For data set [10] the target is unchanged. Description: Inhibition of human recombinant MAOA expressed in insect cells assessed as oxidation of kynuramine substrate at 500 uM measured after additional enzyme added after 120 mins incubation. To be noted: 2 h. The method, boiled down: as §1
Data set [11] has as its system Mus musculus. Nature of the data set: Neurotoxicity in C57BL/6J mouse assessed as effect on dopamine level at 25 mg/kg, sc by HPLC analysis. Further details: dose 25 mg/kg, route subcutaneous; call rule not given here. The format is toxicity, organism-based. The conditions noted are these: in vivo. The method, boiled down: (§3)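 Female C57BL/6J mice aged 3–4 months, single sc dose, 0.9% saline vehicle, killed 72 h later. Striata homogenised in ice-cold 0.2 M perchloric acid with dihydroxybenzylamine internal standard. Amines measured by C18 reverse-phase HPLC with electrochemical detection, mobile phase pH 3.0.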

Data set [12] addresses T2, Amine oxidase [flavin-containing] A. Description: Uncompetitive inhibition of human recombinant MAO-A assessed as dissociation constant for enzyme-inhibitor complex by Lineweaver-Burk plot analysis. The method, boiled down:
as §2

Data set [13] relates to Mus musculus. Nature of the data set: Neurotoxicity in C57BL/6J mouse assessed as increase of striatal GFAP level at 25 mg/kg, sc after 72 hrs by ELISA. The format is toxicity, organism-based. Set-up: dose 25 mg/kg, route subcutaneous. The conditions noted are these: in vivo. The method, boiled down:
(§4)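 Female C57BL/6J mice aged 3–4 months, single sc dose, 0.9% saline vehicle, killed 72 h post-dose. Striatum homogenised in hot 1% SDS. GFAP or TH measured by detergent-based sandwich ELISA.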

In data set [14] the test system is Mus musculus. Description: Neurotoxicity in C57BL/6J mouse assessed as effect on serotonin level at 25 mg/kg, sc by HPLC analysis. The format is toxicity, organism-based. To be noted: in vivo. Set-up: dose 25 mg/kg, route subcutaneous. The method, boiled down: as §3
The subject of data set [15] is Mus musculus. Description: Neurotoxicity in C57BL/6J mouse assessed as reduction of striatal tyrosine hydroxylase level at 25 mg/kg, sc after 72 hrs by ELISA. The format is toxicity, organism-based. Set-up: dose 25 mg/kg, route subcutaneous. To be noted: in vivo. The method, boiled down: as §4
Background: ELISA stands for enzyme-linked immunosorbent assay.

Data set [16] deals with T2, Amine oxidase [flavin-containing] A. Description: Inhibition of human recombinant MAOA expressed in insect cells assessed as oxidation of kynuramine substrate at 500 uM up to 90 mins. To be noted: 1.5 h. The method, boiled down:
as §1

Data set [17] has the same target. Nature of the data set: Inhibition of human recombinant MAOA expressed in insect cells assessed as oxidation of kynuramine substrate at 500 uM measured after additional substrate added after 90 mins incubation. To be noted: 1.5 h. The method, boiled down:
as §1

Data set [18] shares this target. Description: Inhibition of human recombinant MAOA expressed in insect cells assessed as formation of 4-hydroxyquinoline at 500 uM preincubated for 1 hr before kynuramine substrate measured after 1 hr in presence of sodium borohydride. The method, boiled down: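 MAO-A preincubated 60 min at 37 °C with inhibitor, no substrate. Then 5 µL of 300 mM NaBH4 added and held 15 min at 0 °C. Dialysed overnight at 0 °C against 0.1 M isotonic phosphate buffer pH 7.4. Residual activity: 4-hydroxyquinoline formation at 310 nm with 150 µM kynuramine, 60 min, 37 °C; n = 3.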

The values below come from ChEMBL document CHEMBL1938394, “Time-dependent slowly-reversible inhibition of monoamine oxidase A by N-substituted 1,2,3,6-tetrahydropyridines” (Bioorg Med Chem, 2011).

Broadly, the IC50 is the concentration at which inhibition is half-maximal. As a reminder, the Ki is a dissociation constant, usually derived from enzyme kinetics or from competition with a known ligand. For the compound `CC1=CCN(CCc2ccccc2)CC1`, the values for the IC50 in [1] and in data set [6] were 1250 µM and 623 µM, respectively. In [2], the Ratio IC50 was found to be 2. The “inhibition (INH)” value in data set [3] and in data set [5] was “Active” throughout. In addition, the Ki in data set [4] is 408 µM; in data set [7], 2590 µM.
On to `O=[N+]([O-])c1ccc(CCN2CC=CCC2)cc1`, for which the “inhibition (INH)” value in [8] is “Not Active”; in [9], “Active”. Moreover, the figures for the IC50 in [1] and in data set [6] were 272 µM and 37.8 µM, respectively. The Ratio IC50 in [2] is 7.2.
`C1=CCN(CCc2ccccc2)CC1`: the “inhibition (INH)” value was “Active” in data set [10]; “Active” in data set [9]; “Active” in data set [16]; “Active” in [17]; “Not Active” in data set [18]. Besides, the IC50 in [1] came to 1180 µM; in data set [6], 41.3 µM; in [12], 45.4 µM. In data set [2], the Ratio IC50 was 28.7. The Activity entry in data set [11], in [13], in data set [14] and in [15] was “Non-toxic” each time. Also, the Ki in data set [12] amounted to 9.2 µM.
On to `COc1ccc(CCN2CC=CCC2)cc1`, for which, in [8], the “inhibition (INH)” value was “Not Active”. Besides, the IC50 in data set [1] is 96.1 µM; in data set [6], 12 µM. The Ratio IC50 in [2] was found to be 8.
`C1=CCN(CCCc2ccccc2)CC1`: the “inhibition (INH)” value in [8] is listed as “Not Active”. In addition, the IC50 in data set [1] was found to be 812 µM; in [6], 86.1 µM. For the same compound, the Ratio IC50 in data set [2] stood at 9.4.
